Key:
Type in all cases: functional
[1] = molecular target: T1, Estrogen receptor (Mus musculus) (UniProt O08537+P19785); assay: Estrogenic effect in uterotrophic assay in mice at 10 nM/animal dose
How it was run: (§1)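 Immature female NMRI mice (20 days old, 10–12 g, six per group) given test compound sc once daily for three consecutive days in poly(ethylene glycol) 400/H2O (1.8% NaCl) 1:1. Uteri excised 24 h after last injection, fixed in Bouin's solution, dried, weighed. Effect = uterus dry weight (mg)/body weight (g) × 100, expressed relative to vehicle and estrone standard (0.4 μg) as % estrogenic effect.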

[2] = molecular target: T1, Estrogen receptor (Mus musculus); assay: Estrogenic effect in uterotrophic assay in mice at 100 nM/animal dose; how it was run: as §1
[3] = molecular target: T1, Estrogen receptor (Mus musculus); assay: Estrogenic effect in uterotrophic assay in mice at 0.1 nM/animal dose; how it was run: as §1
[4] = molecular target: T1, Estrogen receptor (Mus musculus); assay: Estrogenic effect in uterotrophic assay in mice at 1 nM/animal dose; how it was run: as §1
[5] = molecular target: T1, Estrogen receptor (Mus musculus); assay: Estrogenic effect in uterotrophic assay in mice at 1000 nM/animal dose; how it was run: as §1

T1 sequence (O08537 whole entry, looked up): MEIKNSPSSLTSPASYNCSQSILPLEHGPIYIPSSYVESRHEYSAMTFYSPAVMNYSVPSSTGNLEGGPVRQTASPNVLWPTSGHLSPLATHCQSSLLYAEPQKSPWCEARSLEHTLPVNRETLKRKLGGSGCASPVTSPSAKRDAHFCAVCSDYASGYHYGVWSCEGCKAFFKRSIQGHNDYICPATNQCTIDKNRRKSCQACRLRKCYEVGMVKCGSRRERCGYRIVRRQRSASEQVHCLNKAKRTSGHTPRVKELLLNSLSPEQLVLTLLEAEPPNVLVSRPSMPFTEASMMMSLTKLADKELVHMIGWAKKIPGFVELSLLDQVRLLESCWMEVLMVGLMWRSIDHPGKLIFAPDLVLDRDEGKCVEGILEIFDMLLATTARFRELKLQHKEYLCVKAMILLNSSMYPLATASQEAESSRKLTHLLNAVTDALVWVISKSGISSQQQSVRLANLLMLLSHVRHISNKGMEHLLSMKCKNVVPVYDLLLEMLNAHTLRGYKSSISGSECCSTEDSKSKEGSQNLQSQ
T1 sequence (P19785 whole entry, looked up): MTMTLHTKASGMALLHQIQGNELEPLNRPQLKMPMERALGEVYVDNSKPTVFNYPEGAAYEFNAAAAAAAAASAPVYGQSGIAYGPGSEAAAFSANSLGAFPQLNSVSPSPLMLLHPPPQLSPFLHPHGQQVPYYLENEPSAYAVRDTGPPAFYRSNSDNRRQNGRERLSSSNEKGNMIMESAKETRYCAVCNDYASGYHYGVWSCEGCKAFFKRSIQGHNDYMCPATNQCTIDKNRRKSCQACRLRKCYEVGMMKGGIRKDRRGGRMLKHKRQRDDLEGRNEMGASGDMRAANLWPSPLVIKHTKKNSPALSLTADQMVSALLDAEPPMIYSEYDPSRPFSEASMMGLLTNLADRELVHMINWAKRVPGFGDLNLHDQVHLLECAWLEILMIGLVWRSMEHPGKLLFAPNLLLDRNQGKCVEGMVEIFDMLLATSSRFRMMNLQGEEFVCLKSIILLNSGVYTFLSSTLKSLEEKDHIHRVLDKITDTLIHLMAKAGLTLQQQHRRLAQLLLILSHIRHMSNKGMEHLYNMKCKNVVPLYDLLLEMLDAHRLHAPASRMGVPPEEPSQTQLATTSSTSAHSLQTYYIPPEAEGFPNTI

Estrogenic effect [1] | Estrogenic effect [2] | Estrogenic effect [3] | Estrogenic effect [4] | Estrogenic effect [5] | SMILES
140% | 156% | 22% | 93% |  | CCNC(CCC(N)c1c(Cl)cc(O)cc1Cl)c1c(Cl)cc(O)cc1Cl (stereo unspecified)
78% | 142% | 0% | 0% |  | CCNC(CCC(NCC)c1c(Cl)cc(O)cc1Cl)c1c(Cl)cc(O)cc1Cl (racemic)
140% | 128% | 61% | 125% |  | CCNC(CCC(NCC)c1c(Cl)cc(O)cc1Cl)c1c(Cl)cc(O)cc1Cl (stereo in doubt)
13% | 10% | 0% | 0% | 21% | NC(CCC(N)c1c(Cl)cc(O)cc1Cl)c1c(Cl)cc(O)cc1Cl (racemic)
135% | 100% | 0% | 38% |  | NC(CCC(N)c1c(Cl)cc(O)cc1Cl)c1c(Cl)cc(O)cc1Cl (stereo in doubt)
139% | 127% | 0% | 47% | 47% | CNC(CCC(NC)c1c(Cl)cc(O)cc1Cl)c1c(Cl)cc(O)cc1Cl (stereo in doubt)
3% | 12% | 0% | 0% | 72% | CNC(CCC(NC)c1c(Cl)cc(O)cc1Cl)c1c(Cl)cc(O)cc1Cl (racemic)
